Test results: ChEMBL document CHEMBL1806372, “Cytotoxic ring A-modified steroid analogues derived from Grundmann's ketone” (Eur J Med Chem, 2011)
Calls of active or inactive are those of the source. The calls are words filed in the database; no cut-off is given here.

Legend:
Type in all cases: functional
RXF 393 = assay: Cytotoxicity against human RXF393 cells after 48 hrs by sulforhodamine B assay; details: RXF 393, 48 h, read-out: LC50 (the source's name)
Method in brief: (§1)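 NCI 60 human tumour cell line panel run to the NCI protocol. GI50, TGI and LC50 come from log concentration vs % growth inhibition curves for each cell line. Lines insensitive at the top concentration are reported with ">".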

UACC-62 = assay: Growth inhibition of human UACC62 cells after 48 hrs by sulforhodamine B assay; details: UACC-62, 48 h
Method in brief: (§2)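 NCI 60-cell panel five-dose assay. GI50, TGI and LC50 are derived from log concentration versus % growth inhibition curves. Cell lines insensitive at the top concentration are given a ">" prefix.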

NCI-H460 = assay: Growth inhibition of human NCI-H460 cells after 48 hrs by sulforhodamine B assay; details: NCI-H460, 48 h
Method in brief: (§3)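 GI50, TGI and LC50 were derived from log concentration versus % growth inhibition curves for each cell line. GI50 is the concentration giving a 50% decrease in net cell growth. Insensitive lines are reported as greater than the highest concentration.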

U-251 = assay: Cytotoxicity against human U251 cells after 48 hrs by sulforhodamine B assay; details: U-251, 48 h, read-out: LC50 (the source's name)
DU-145 = assay: Cytotoxicity against human DU145 cells after 48 hrs by sulforhodamine B assay; details: DU-145, 48 h, read-out: LC50 (the source's name); method in brief: as §1
MDA-MB-468 = assay: Cytotoxicity against human MDA-MB-468 cells after 48 hrs by sulforhodamine B assay; details: MDA-MB-468, 48 h, read-out: LC50 (the source's name); method in brief: as §1
M14 [1] = assay: Growth inhibition of human M14 cells after 48 hrs by sulforhodamine B assay; details: M14, 48 h
Method in brief: (§4)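 From log concentration versus % growth curves, GI50 (50% decrease in net growth), TGI (total growth inhibition) and LC50 (net 50% loss of initial cells) are derived for each line.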

ACHN = assay: Cytotoxicity against human ACHN cells after 48 hrs by sulforhodamine B assay; details: read-out: LC50 (the source's name); method in brief: as §1
A498 = assay: Cytotoxicity against human A498 cells after 48 hrs by sulforhodamine B assay; details: A498, 48 h, read-out: LC50 (the source's name); method in brief: as §1
OVCAR-3 = assay: Growth inhibition of human OVCAR3 cells after 48 hrs by sulforhodamine B assay; details: OVCAR-3, 48 h; method in brief: as §3
CAKI-1 = assay: Cytotoxicity against human Caki1 cells after 48 hrs by sulforhodamine B assay; details: CAKI-1, 48 h, read-out: LC50 (the source's name); method in brief: as §1
786-0 = assay: Cytotoxicity against human 786-0 cells after 48 hrs by sulforhodamine B assay; details: 786-0, 48 h, read-out: LC50 (the source's name); method in brief: as §1
SK-MEL-5 = assay: Cytotoxicity against human SK-MEL-5 cells after 48 hrs by sulforhodamine B assay; details: SK-MEL-5, 48 h, read-out: LC50 (the source's name); method in brief: as §1
SW-620 = assay: Growth inhibition of human SW620 cells after 48 hrs by sulforhodamine B assay; details: SW-620, 48 h; method in brief: as §2
EKVX = assay: Growth inhibition of human EKVX cells after 48 hrs by sulforhodamine B assay; method in brief: as §4
MCF7 = assay: Cytotoxicity against human MCF7 cells after 48 hrs by sulforhodamine B assay; details: MCF7, 48 h, read-out: LC50 (the source's name); method in brief: as §1
Malme-3M = assay: Growth inhibition of human MALME-3M cells after 48 hrs by sulforhodamine B assay; method in brief: as §3
KM12 = assay: Growth inhibition of human KM12 cells after 48 hrs by sulforhodamine B assay; details: KM12, 48 h; method in brief: as §4
NCI-H522 = assay: Growth inhibition of human NCI-H522 cells after 48 hrs by sulforhodamine B assay; details: NCI-H522, 48 h; method in brief: as §3
HOP-92 = assay: Cytotoxicity against human HOP92 cells after 48 hrs by sulforhodamine B assay; details: HOP-92, 48 h, read-out: LC50 (the source's name); method in brief: as §1
M14 [2] = assay: Cytotoxicity against human M14 cells after 48 hrs by sulforhodamine B assay; details: M14, 48 h, read-out: LC50 (the source's name); method in brief: as §1
HCT-116 = assay: Growth inhibition of human HCT116 cells after 48 hrs by sulforhodamine B assay; details: HCT-116, 48 h; method in brief: as §4
Burkholderia gladioli = assay: Antibacterial activity against Pseudomonas antimicrobica assessed as zone of inhibition at 5 uL and 32 degC after 36 hrs by disk diffusion method
Method in brief: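 Disc diffusion on AC agar, each strain spread evenly over the medium; test compounds given as 1% (w/v) DMSO solutions. Plates covered and incubated 36 h at 32 °C, then the diameter of the zone of inhibited growth measured in mm. Tetracycline served as antibacterial reference.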

Compound	GI50 (UACC-62)	TGI (UACC-62)	GI50 (NCI-H460)	TGI (NCI-H460)	CC50 (DU-145)	GI50 (M14 [1])	GI50 (OVCAR-3)	TGI (OVCAR-3)	GI50 (SW-620)	GI50 (EKVX)	TGI (EKVX)	GI50 (Malme-3M)	TGI (Malme-3M)	GI50 (KM12)	TGI (KM12)	GI50 (NCI-H522)	TGI (NCI-H522)	CC50 (M14 [2])	GI50 (HCT-116)	TGI (HCT-116)	also measured
CC(C)CCC[C@@H](C)[C@H]1CC[C@H]2C3=CCn4c(=O)ccc(=O)n4[C@@H]3CC[C@]12C	544 nM	1950 nM	739 nM	2250 nM	4890 nM	285 nM	861 nM	2110 nM	375 nM	1030 nM	2750 nM	1440 nM	3030 nM	443 nM	1510 nM	175 nM	459 nM	3320 nM	142 nM	291 nM	CC50 (RXF 393): 5430 nM; CC50 (U-251): 4180 nM; CC50 (MDA-MB-468): 9420 nM; TGI (M14 [1]): 1010 nM; CC50 (ACHN): 5190 nM; CC50 (A498): 4870 nM; CC50 (CAKI-1): 3470 nM; CC50 (786-0): 4430 nM; CC50 (SK-MEL-5): 4520 nM; TGI (SW-620): 1360 nM; CC50 (MCF7): 4260 nM; CC50 (HOP-92): 3760 nM
CC(C)CCC[C@@H](C)[C@H]1CC[C@H]2C3=CC[C@@H]4C(=O)C=CC(=O)[C@@H]4[C@@H]3CC[C@]12C	752 nM	> 100000 nM	333 nM	5590 nM	> 100000 nM	299 nM	502 nM	> 100000 nM	141 nM	545 nM	> 100000 nM	399 nM	2000 nM	338 nM	> 100000 nM	803 nM	> 100000 nM	> 100000 nM	55 nM	1030 nM	diameter of the inhibition zone (DIZ) (Burkholderia gladioli): inactive
